The test system of assay [1] is Rattus norvegicus. The assay can be described thus: Antiinflammatory activity against lambda carrageenan-induced pleurisy in Wistar Han rat assessed as reduction in cellular infiltration at 10 mg/kg, ip administered 30 mins before carrageenan challenge measured after 4 hrs by trypan blue staining. The assay is classed as functional. Set-up: scale not given: the % may be the effect or the level left. As to conditions: route intraperitoneal. The method, boiled down: (§1)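 Male Wistar Han rats (220-230 g; n = 10 per group) received compound ip, or vehicle (DMSO 4%), 30 min before intrapleural λ-carrageenan under anaesthesia. After 4 h, exudate was collected and its volume measured. Leukocytes were counted by light microscopy after trypan blue staining. LTB4 was measured by EIA (ng/rat). Data are mean ± SE.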

In assay [2] the test system is Rattus norvegicus. The experiment in a line: Antiinflammatory activity against lambda carrageenan-induced pleurisy in Wistar Han rat assessed as reduction in exudate volume at 10 mg/kg, ip administered 30 mins before carrageenan challenge measured after 4 hrs by trypan blue staining. Type of assay: functional. As to conditions: route intraperitoneal. Set-up: scale not given: the % may be the effect or the level left. Put shortly:
as §1

In assay [3] the test system is Rattus norvegicus. The assay can be described thus: Antiinflammatory activity against lambda carrageenan-induced pleurisy in Wistar Han rat assessed as reduction in LTB4 level at 10 mg/kg, ip administered 30 mins before carrageenan challenge measured after 4 hrs by EIA. Type of assay: functional. Also on record: scale not given: the % may be the effect or the level left. As to conditions: route intraperitoneal. The method, boiled down: as §1

Assay [4] has as its system Rattus norvegicus. The assay can be described thus: Antiinflammatory activity against lambda carrageenan-induced pleurisy in Wistar Han rat assessed as reduction in inflammatory cell number at 4 mg/kg, ip administered 30 mins before carrageenan challenge measured after 4 hrs by trypan blue staining. Set-up: scale not given: the % may be the effect or the level left. Type of assay: functional. As to conditions: route intraperitoneal. The method, boiled down:
as §1

For assay [5], the system named is Rattus norvegicus. The experiment in a line: Antiinflammatory activity against lambda carrageenan-induced pleurisy in Wistar Han rat assessed as reduction in LTB4 levels at 4 mg/kg, ip before carrageenan challenge measured after 4 hrs by EIA. The assay is classed as functional. Set-up: scale not given: the % may be the effect or the level left. As to conditions: route intraperitoneal. Put shortly:
as §1

Assay [6] concerns Neutrophil. The assay can be described thus: Inhibition of […]-induced translocation of 5-lipoxygenase from cytosol to perinuclear region in human neutrophils at 100 uM by Western blotblot. Type of assay: functional, cell-based. In general terms: Immunoblotting shows a protein as a band on a membrane.
For assay [7], the system named is Rattus norvegicus. The experiment in a line: Antiinflammatory activity against lambda carrageenan-induced pleurisy in Wistar Han rat assessed as reduction in exudate volume at 4 mg/kg, ip administered 30 mins before carrageenan challenge measured after 4 hrs by trypan blue staining. Type of assay: functional. Set-up: scale not given: the % may be the effect or the level left. As to conditions: route intraperitoneal. The method, boiled down:
as §1

Assay [8] relates to Neutrophil. The assay can be described thus: Inhibition of […]-induced translocation of 5-lipoxygenase from cytosol to perinuclear region in human neutrophils at 0.1 uM to 10 uM by Western blot. The assay is classed as functional, cell-based.

The source made the active and inactive calls. No cut-off for these calls is given here.

In the case of `CC(c1cc2ccccc2s1)N(O)C(N)=O` (stereo not drawn) [ZILEUTON], the Activity in the assay on Rattus norvegicus [1] was found to be 41%; in the assay on Rattus norvegicus [2], 77%; in the assay on Rattus norvegicus [3] it was 66%.

In the case of `CCOC(=O)c1c(Cc2cccc(Cl)c2)[nH]c2c1cc(O)c1ccccc12`, the values for the Activity with Rattus norvegicus [4], with Rattus norvegicus [5] and in the assay with Rattus norvegicus [7] were 40%, 49% and 77%, respectively. For the same compound, the outcome in the assay with Neutrophil [6] was inactive.

For the compound `CC(C)c1ccc2c(c1)c(SC(C)(C)C)c(CC(C)(C)C(=O)O)n2Cc1ccc(Cl)cc1`, in the assay with Neutrophil [8], the outcome was inactive.

The record behind these values is ChEMBL document CHEMBL1137012, “Structural optimization and biological evaluation of 2-substituted 5-hydroxyindole-3-carboxylates as potent inhibitors of human 5-lipoxygenase” (J Med Chem, 2009).
